Test results reported in ChEMBL document CHEMBL2176869, “Discovery of TAK-875: A Potent, Selective, and Orally Bioavailable GPR40 Agonist” (ACS Med Chem Lett, 2010).
Active and inactive are the calls of the source. No cut-off for these calls is given here.

What was measured:
[1] = target: T1, Free fatty acid receptor 1 (Homo sapiens, UniProt O14842); test: Agonist activity at human GPR40 expressed in CHO cells assessed as calcium influx by FLIPR assay in presence of 0.1 % BSA; assay type: functional, cell-based
[2] = target: T1, Free fatty acid receptor 1; test: Displacement of 3-[4-({2',6'-dimethyl-6-[(4-[3H])phenylmethoxy]biphenyl-3-yl}methoxy)phenyl]propanoic acid from human GPR40 expressed in CHO membranes after 90 mins by liquid scintillation counting in presence of 0.2 % BSA; assay type: cell membranes
[3] = target: Free fatty acid receptor 1 (Rattus norvegicus, UniProt Q8K3T4); test: Displacement of 3-[4-({2',6'-dimethyl-6-[(4-[3H])phenylmethoxy]biphenyl-3-yl}methoxy)phenyl]propanoic acid from rat GPR40 expressed in CHO membranes after 90 mins by liquid scintillation counting in presence of 0.2 % BSA; assay type: cell membranes, Membrane
[4] = Cmax in fasted dog at 1 mg/kg, po; assay type: ADME, organism-based, Canis lupus familiaris; parameters: dose 1 mg/kg, route oral; conditions: in vivo
Outline: (§1)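 Dogs given 0.5 mg/kg iv or 1 mg/kg po, with plasma PK parameters derived. Cmax and AUC are reported as anhydrous-compound equivalents. Means of n = 4 dogs.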

[5] = target: T2, Free fatty acid receptor 2 (Homo sapiens, UniProt O15552); test: Agonist activity at human GPR43 expressed in 293 cells assessed as cAMP accumulation after 30 mins by Alphascreen method; assay type: functional, cell-based, HEK293
T2 sequence (O15552 whole entry): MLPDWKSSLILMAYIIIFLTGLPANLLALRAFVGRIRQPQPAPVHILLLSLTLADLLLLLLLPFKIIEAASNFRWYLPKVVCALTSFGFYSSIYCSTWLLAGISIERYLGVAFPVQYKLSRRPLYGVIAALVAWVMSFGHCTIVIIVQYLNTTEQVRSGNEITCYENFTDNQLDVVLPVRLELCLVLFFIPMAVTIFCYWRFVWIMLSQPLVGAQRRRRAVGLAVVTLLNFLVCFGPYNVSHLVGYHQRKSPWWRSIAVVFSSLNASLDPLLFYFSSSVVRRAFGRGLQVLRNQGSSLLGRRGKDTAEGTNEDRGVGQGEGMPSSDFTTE

[6] = target: T3, Free fatty acid receptor 4 (Homo sapiens, UniProt Q5NUL3); test: Agonist activity at human GPR120 expressed in CHO cells assessed as calcium influx after 30 mins by FLIPR assay; assay type: functional, cell-based
T3 sequence (Q5NUL3 whole entry): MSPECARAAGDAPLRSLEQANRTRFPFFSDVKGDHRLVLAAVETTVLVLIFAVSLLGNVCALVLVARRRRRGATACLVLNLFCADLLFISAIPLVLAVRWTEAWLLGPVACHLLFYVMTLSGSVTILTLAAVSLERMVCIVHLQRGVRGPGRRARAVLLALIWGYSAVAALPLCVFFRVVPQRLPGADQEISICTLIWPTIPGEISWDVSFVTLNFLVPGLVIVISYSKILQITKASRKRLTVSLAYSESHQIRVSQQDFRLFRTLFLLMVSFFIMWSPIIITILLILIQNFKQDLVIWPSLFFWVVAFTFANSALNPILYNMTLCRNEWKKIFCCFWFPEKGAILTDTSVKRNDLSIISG

Rattus norvegicus [7] = test: Antidiabetic activity in Wistar fatty rat assessed as augmentation of insulin secretion at 0.3 to 3 mg/kg, po administered 1 hr prior glucose challenge as single dose by OGTT
[8] = Terminal half life in fasted dog at 1 mg/kg, po; assay type: ADME, organism-based, Canis lupus familiaris; parameters: dose 1 mg/kg, route oral; conditions: in vivo, read-out: t1/2lambda (converted); outline: as §1
[9] = Cmax in fasted Crl:CD(SD) rat at 3 mg/kg, po; assay type: ADME, organism-based; parameters: dose 3 mg/kg, route oral; conditions: in vivo
Outline: (§2)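 Rats dosed at 1 mg/kg iv or 3 mg/kg po, with plasma sampling for PK parameters. Cmax and AUC are expressed as anhydrous-compound equivalents. Values are means of n = 3 rats.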

Rattus norvegicus [10] = test: Antidiabetic activity in po dosed Wistar fatty rat assessed as augmentation of insulin secretion at administered 1 hr prior glucose challenge as single dose by OGTT; assay type: functional; conditions: read-out: MED
Outline: (§3)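 Female Wistar fatty rats got a single oral dose of 0.3–3 mg/kg 1 h before a 1 g/kg oral glucose challenge (OGTT). Plasma glucose and insulin were followed over time. Read-outs were incremental AUC0–120 min for glucose and AUCpre–30 min for insulin. Means ± SD, n = 6; compared with vehicle control by one-tailed Williams' test.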

[11] = Terminal half life in fasted Crl:CD(SD) rat at 1 mg/kg, iv; assay type: ADME, organism-based; parameters: dose 1 mg/kg, route intravenous; conditions: in vivo, read-out: t1/2lambda (converted); outline: as §2
[12] = AUC (0 to 24 hrs) in fasted dog at 1 mg/kg, po; assay type: ADME, organism-based, Canis lupus familiaris; parameters: time < 24 hr, dose 1 mg/kg, route oral; conditions: plasma; outline: as §1
[13] = Terminal half life in fasted dog at 0.5 mg/kg, iv; assay type: ADME, organism-based, Canis lupus familiaris; parameters: dose 0.5 mg/kg, route intravenous; conditions: in vivo, read-out: t1/2lambda (converted); outline: as §1
[14] = Volume of distribution at steady state in fasted Crl:CD(SD) rat at 1 mg/kg, iv; assay type: ADME, organism-based; parameters: dose 1 mg/kg, route intravenous; conditions: in vivo, read-out: Vdss; outline: as §2
[15] = Tmax in fasted dog at 1 mg/kg, po; assay type: ADME, organism-based, Canis lupus familiaris; parameters: dose 1 mg/kg, route oral; conditions: in vivo; outline: as §1
[16] = Oral bioavailability in fasted Crl:CD(SD) rat at 3 mg/kg; assay type: ADME, organism-based; conditions: in vivo; outline: as §2
[17] = Oral bioavailability in fasted dog at 1 mg/kg; assay type: ADME, organism-based, Canis lupus familiaris; conditions: in vivo; outline: as §1
Rattus norvegicus [18] = test: Antidiabetic activity in po dosed Wistar fatty rat assessed as reduction in blood glucose excursion at administered 1 hr prior glucose challenge as single dose by OGTT; assay type: functional; conditions: read-out: MED; outline: as §3
[19] = Tmax in fasted Crl:CD(SD) rat at 3 mg/kg, po; assay type: ADME, organism-based; parameters: dose 3 mg/kg, route oral; conditions: in vivo; outline: as §2
[20] = target: T4, Free fatty acid receptor 3 (Homo sapiens, UniProt O14843); test: Agonist activity at human GPR41 expressed in 293 cells assessed as cAMP accumulation after 30 mins by Alphascreen method; assay type: functional, cell-based, HEK293
T4 sequence (O14843 whole entry): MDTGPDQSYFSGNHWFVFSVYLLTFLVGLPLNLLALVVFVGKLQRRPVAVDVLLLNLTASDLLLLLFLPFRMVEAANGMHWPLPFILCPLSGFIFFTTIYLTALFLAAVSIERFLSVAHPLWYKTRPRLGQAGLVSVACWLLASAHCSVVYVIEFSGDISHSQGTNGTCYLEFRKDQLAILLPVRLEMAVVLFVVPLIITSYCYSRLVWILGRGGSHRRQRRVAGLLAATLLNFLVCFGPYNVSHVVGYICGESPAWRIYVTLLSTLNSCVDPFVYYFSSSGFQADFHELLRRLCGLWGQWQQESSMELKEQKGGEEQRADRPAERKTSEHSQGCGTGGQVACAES

[21] = Terminal half life in fasted Crl:CD(SD) rat at 3 mg/kg, po; assay type: ADME, organism-based; parameters: dose 3 mg/kg, route oral; conditions: in vivo, read-out: t1/2lambda (converted); outline: as §2
[22] = Clearance in fasted Crl:CD(SD) rat at 1 mg/kg, iv; assay type: ADME, organism-based; parameters: dose 1 mg/kg, route intravenous; conditions: in vivo; outline: as §2
[23] = AUC (0 to 24 hrs) in fasted Crl:CD(SD) rat at 3 mg/kg, po; assay type: ADME, organism-based; parameters: time < 24 hr, dose 3 mg/kg, route oral; conditions: plasma; outline: as §2
[24] = Clearance in fasted dog at 0.5 mg/kg, iv; assay type: ADME, organism-based, Canis lupus familiaris; parameters: dose 0.5 mg/kg, route intravenous; conditions: in vivo; outline: as §1
Rattus norvegicus [25] = test: Antidiabetic activity in Wistar fatty rat assessed as reduction in blood glucose excursion at 0.3 to 3 mg/kg, po administered 1 hr prior glucose challenge as single dose by OGTT; assay type: functional, organism-based; outline: as §3
[26] = Volume of distribution at steady state in fasted dog at 0.5 mg/kg, iv; assay type: ADME, organism-based, Canis lupus familiaris; parameters: dose 0.5 mg/kg, route intravenous; conditions: in vivo, read-out: Vdss; outline: as §1

T1 sequence (O14842 whole entry): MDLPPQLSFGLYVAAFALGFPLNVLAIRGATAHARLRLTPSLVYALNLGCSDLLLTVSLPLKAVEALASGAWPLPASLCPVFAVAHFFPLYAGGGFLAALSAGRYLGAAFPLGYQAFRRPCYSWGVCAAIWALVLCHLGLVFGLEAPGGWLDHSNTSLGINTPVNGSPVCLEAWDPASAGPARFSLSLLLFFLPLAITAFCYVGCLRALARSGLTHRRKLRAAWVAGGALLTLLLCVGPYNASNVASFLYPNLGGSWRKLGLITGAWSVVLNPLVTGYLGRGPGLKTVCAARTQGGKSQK
Free fatty acid receptor 1 (Rattus norvegicus, UniProt Q8K3T4), sequence (Q8K3T4 whole entry): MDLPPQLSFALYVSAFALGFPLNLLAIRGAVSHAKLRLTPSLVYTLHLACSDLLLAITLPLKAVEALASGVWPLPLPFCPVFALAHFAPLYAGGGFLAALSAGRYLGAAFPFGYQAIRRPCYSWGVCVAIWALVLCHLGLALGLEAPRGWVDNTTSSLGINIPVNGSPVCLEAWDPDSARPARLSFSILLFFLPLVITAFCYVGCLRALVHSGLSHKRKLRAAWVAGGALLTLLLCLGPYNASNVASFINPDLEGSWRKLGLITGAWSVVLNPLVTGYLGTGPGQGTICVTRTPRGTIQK

## Cc1cccc(C)c1-c1cccc(COc2ccc3c(c2)OCCC(C(=O)O)C3)c1 (centres undefined)
[1]
  EC50: 49 nM
[2]
  Ki: 270 nM
[3]
  Ki: > 10000 nM

## Cc1cccc(C)c1-c1cccc(COc2ccc3c(c2)CCC3CC(=O)O)c1 (centres undefined)
[1]
  EC50: 28 nM
[2]
  Ki: 210 nM
[3]
  Ki: 520 nM

## Cc1cccc(C)c1-c1cccc(COc2ccc(CCC(=O)O)c(F)c2)c1
[3]
  Ki: 54 nM

## Cc1cccc(C)c1-c1cccc(COc2ccc3c(c2)CCCCC3CC(=O)O)c1 (centres undefined)
[1]
  EC50: 540 nM
[2]
  Ki: 2400 nM
[3]
  Ki: > 10000 nM

## Cc1cccc(C)c1-c1cccc(COc2ccc3c(CC(=O)O)coc3c2)c1
[1]
  EC50: 1700 nM
[2]
  Ki: > 10000 nM
[3]
  Ki: > 10000 nM

## Cc1cccc(C)c1-c1cccc(COc2ccc3c(c2)CCCC3CC(=O)O)c1 (centres undefined)
[1]
  EC50: 23 nM
[2]
  Ki: 59 nM
[3]
  Ki: 3700 nM

## Cc1cc(OCCCS(C)(=O)=O)cc(C)c1-c1cccc(COc2ccc3c(c2)OC[C@@H]3CC(=O)O)c1
[3]
  Ki: 1600 nM

## Cc1cccc(C)c1-c1cccc(COc2ccc3c(c2)OCC3CC(=O)O)c1 (centres undefined)
[1]
  EC50: 22 nM
[2]
  Ki: 170 nM
[3]
  Ki: 1100 nM

## Cc1cc(OCCCS(C)(=O)=O)cc(C)c1-c1cccc(COc2ccc3c(c2)OC[C@H]3CC(=O)O)c1.O
[4]
  Cmax: 3290 ng/mL
[5]
  EC50: > 10000 nM
[6]
  EC50: > 10000 nM
Rattus norvegicus [7]
  Activity: Active
[8]
  half-life: 7.5 h
[9]
  Cmax: 5770 ng/mL
Rattus norvegicus [10]
  minimal effective dose: 1 mg/kg
[11]
  half-life: 4.7 h
[3]
  Ki: 140 nM
[12]
  AUC(0-t) at 24 h: 29400 ng·h/mL
[13]
  half-life: 5.9 h
[14]
  Vd: 0.208 L/kg
[15]
  Tmax: 2 h
[16]
  bioavailability: 76%
[17]
  bioavailability: 92.4%
Rattus norvegicus [18]
  minimal effective dose: 1 mg/kg
[19]
  Tmax: 1 h
[20]
  EC50: > 10000 nM
[21]
  half-life: 4.1 h
[22]
  clearance: 0.569 mL/min/kg
[23]
  AUC(0-t) at 24 h: 65000 ng·h/mL
[24]
  clearance: 0.496 mL/min/kg
Rattus norvegicus [25]
  Activity: Active
[26]
  Vd: 0.225 L/kg
